Published values collected from several papers.
Target: Serine/threonine-protein kinase pim-3 (PIM3, Homo sapiens, UniProt Q86V86)

The remaining binding of `O=C1CCc2cc(Nc3cc(OC4CCOCC4)c([N+](=O)[O-])cc3Cl)ccc2N1` is reported as 100% (cell-free assay; competition with immobilised ligand; 1 µM).
`CCN1CCN(Cc2ccc(C(=O)Nc3ccc(C)c(Oc4ccc5c(c4)CC(=O)N5)c3)cc2C(F)(F)F)CC1` has a remaining binding of 100% (binding; competition with immobilised ligand; 1 µM).
With `O=C(c1ccc(Nc2nccc(-c3cc4ccccc4s3)n2)cc1)N1CCC(N2CCCC2)CC1` the remaining binding was 78% (binding; competition with immobilised ligand; 1 µM).
`C=CC(=O)N1CCC(C(=O)NCC(=O)N2CCN(c3nc(-c4cnc(N)nc4C(F)F)nc(N4CCOCC4)n3)CC2)CC1` gave a remaining binding of 97% (binding; competition with immobilised ligand; 1 µM).
With `O=C(c1ccc(Nc2ncc(Cl)c(-c3ccc(Cl)s3)n2)cc1)N1CCC(N2CCCC2)CC1` the remaining binding was 73% (binding; competition with immobilised ligand; 1 µM).
The remaining binding of `COc1ncc2cc3ccccc3nc2c1C#N` is reported as 79% (cell-free assay; competition with immobilised ligand; 5 µM).
With `COc1ccc2c(O[C@@H]3C[C@H]4C(=O)N[C@]5(C(=O)O)CC5/C=C\CCCCC[C@H](NC(=O)OC5CCCC5)C(=O)N4C3)cc(-c3csc(NC(=O)C(C)C)n3)nc2c1C` (stereo partly drawn) the remaining binding was 94% (cell-free assay; competition with immobilised ligand; 1 µM).
The remaining binding of `O=C(NCC1CCOCC1)c1n[nH]cc1NC(=O)c1c(F)cccc1F` is reported as 99% (binding; competition with immobilised ligand; 1 µM).
The remaining binding of `CNC(=O)[C@@H]1CC[C@@H](n2c(-c3ccc4cnccc4c3)nc3ccc(C(=O)NCc4cccc(C(N)=O)c4)cc32)C1` is reported as 100% (binding; competition with immobilised ligand; 1 µM).
For `C[C@@H]1CN(c2ccc3ncc(-c4ccc5[nH]nc(C6CC6)c5c4)n3n2)C[C@H](C)O1`, the remaining binding was 33% (binding; competition with immobilised ligand; 0.5 µM).
`COc1cnc(Nc2cccc(S(N)(=O)=O)c2)nc1N1CCN(c2ccccc2)CC1` gave a remaining binding of 94% (binding; competition with immobilised ligand; 1 µM).
With `COc1ccc2c(c1)O[C@H](c1ccc(OC)c(OC)c1)C[C@@H]2NC(=O)C1(c2ccc3c(c2)OC(F)(F)O3)CC1` the remaining binding was 100% (cell-free assay; competition with immobilised ligand; 1 µM).
For `N[C@@H]1CCN(c2nccc(-c3cnn4ncccc34)n2)C1`, the remaining binding was 100% (binding; 1 µM).
For `CN([C@@H]1CCc2c(CC(=O)O)c3cc(S(C)(=O)=O)ccc3n2C1)S(=O)(=O)c1ccc(F)cc1`, the remaining binding was 100% (cell-free assay; competition with immobilised ligand; 1 µM).
For `Cc1cnn2ncc(-c3ccnc(N(C)C)n3)c2c1`, the remaining binding was 85% (binding; 1 µM).
The remaining binding of `N#CC1(c2ccccn2)CCN(Cc2cc(C(=O)N3CCCC3)c(=O)n3ccccc23)CC1` is reported as 99% (cell-free assay; competition with immobilised ligand; 1 µM).
With `F[C@@H]1CCN(c2nccc(-c3cnn4ncccc34)n2)C1` the remaining binding was 100% (binding; 1 µM).
The remaining binding of `CSc1cccnc1N1CCN(Cc2nc3ccccc3[nH]2)CC1` is reported as 94% (cell-free assay; competition with immobilised ligand; 1 µM).
`CC1CCCN1c1nccc(-c2cnn3ncccc23)n1` (stereo not drawn) gave a remaining binding of 100% (binding; 1 µM).
For `C[C@@H]1CN(c2cc(-c3nn(C)c4ccc(OC5(C)CC5)cc34)ncn2)C[C@H](C)O1`, the remaining binding was 92% (cell-free assay; competition with immobilised ligand; 1 µM).
`CN(CCCC(F)(F)F)c1nccc(-c2cnn3ncccc23)n1` has a remaining binding of 100% (binding; 1 µM).
With `Nc1ncc2c(n1)-c1c([nH]c3ccc(C#CC4CC4)cc13)CCCC2` the remaining binding was 76% (binding; competition with immobilised ligand; 1 µM).
The remaining binding of `C[C@H]1CCN(c2nccc(-c3cnn4ncccc34)n2)C1` is reported as 81% (binding; 1 µM).
For `O=C(NCCCN1CCOCC1)c1ccc(Nc2nccc(-c3cc4ccccc4s3)n2)cc1`, the remaining binding was 91% (binding; competition with immobilised ligand; 1 µM).
